Reference: ChEMBL document CHEMBL4364272, “Discovery of a Lead Triphenylethanamine Cholesterol Ester Transfer Protein (CETP) Inhibitor” (ACS Med Chem Lett, 2019)
Active and inactive are the calls of the source. The calls are words filed in the database; no cut-off is given here.

How the values were obtained:
[1] = molecular target: T1, Cholesteryl ester transfer protein (Homo sapiens, UniProt P11597); assay: Inhibition of human recombinant CETP assessed as reduction in [3H]CE/HDL transfer incubated for 4 hrs by scintillation proximity assay
T1 sequence (P11597 whole entry): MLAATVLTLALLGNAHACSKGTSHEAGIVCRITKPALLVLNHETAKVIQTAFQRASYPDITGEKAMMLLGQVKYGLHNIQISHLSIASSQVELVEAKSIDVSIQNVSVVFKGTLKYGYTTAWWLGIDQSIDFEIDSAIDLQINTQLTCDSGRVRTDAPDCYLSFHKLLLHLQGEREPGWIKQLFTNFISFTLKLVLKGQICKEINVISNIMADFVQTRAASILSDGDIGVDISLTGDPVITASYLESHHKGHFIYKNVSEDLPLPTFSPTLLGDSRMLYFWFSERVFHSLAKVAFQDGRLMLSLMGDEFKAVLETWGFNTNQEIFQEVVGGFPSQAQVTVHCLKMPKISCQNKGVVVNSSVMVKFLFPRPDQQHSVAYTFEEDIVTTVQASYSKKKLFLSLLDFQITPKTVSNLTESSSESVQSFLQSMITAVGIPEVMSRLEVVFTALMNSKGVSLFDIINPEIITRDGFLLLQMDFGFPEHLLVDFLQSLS
Procedure, shortened: (§1)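 CETP activity was measured by scintillation proximity assay and by human whole plasma assay. Each was run in duplicate at six concentrations, and the mean values were used to calculate IC50.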

[2] = molecular target: T1, Cholesteryl ester transfer protein; assay: Inhibition of CETP in human whole plasma assessed as reduction in [3H]-CE/HDL transfer incubated for 2.5 hrs by topcount scintillation counting assay; format: cell-free; procedure, shortened: as §1
[3] = Stability in human liver microsomes assessed as parent compound remaining at 50 uM preincubated for 5 to 7 mins followed by NADPH addition and measured 10 mins post-dose by LC-MS/MS; format: ADME, Microsome; conditions: read-out: Stability
[4] = Stability in mouse liver microsomes assessed as parent compound remaining at 50 uM preincubated for 5 to 7 mins followed by NADPH addition and measured 10 mins post-dose by LC-MS/MS; format: ADME, Microsome; conditions: read-out: Stability
[5] = molecular target: T2, Cholesteryl ester transfer protein (Homo sapiens) (UniProt P11597); assay: Potency index, ratio of torcetrapib IC50 to test compound IC50 for inhibition of CETP in human whole plasma; format: cell-free
T2 sequence (whole entry): T1 sequence (P11597 whole entry)

[6] = Volume of distribution at steady state in Sprague-Dawley rat at 1 mg/kg, iv or 10 mg/kg, po administered via gavage measured upto 24 hrs by LC-MS/MS; format: ADME, organism-based; conditions: in vivo, read-out: Vdss
Procedure, shortened: (§2)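 Single IV and oral doses: rat 1 mg/kg IV and 10 mg/kg PO; mouse 5 mg/kg IV and 10 mg/kg PO; monkey 1 mg/kg IV and 5 mg/kg PO. IV vehicle was 10% Cremophor/10% EtOH/80% H2O for rodents and 70% PEG-400/10% EtOH/20% H2O for monkey. Oral vehicle was 15% Miglyol 812/30% Capmul MCM/15% Triacetin/40% Cremophor RH40, or the Cremophor vehicle for rat. Vss, Cl, t1/2 and %F were derived.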

[7] = Clearance in Sprague-Dawley rat at 1 mg/kg, iv or 10 mg/kg, po administered via gavage measured upto 24 hrs by LC-MS/MS; format: ADME, organism-based; conditions: in vivo; procedure, shortened: as §2
[8] = Half life in Sprague-Dawley rat at 1 mg/kg, iv or 10 mg/kg, po administered via gavage measured upto 24 hrs by LC-MS/MS; format: ADME, organism-based; conditions: in vivo; procedure, shortened: as §2
[9] = Oral bioavailability in Sprague-Dawley rat at 10 mg/kg administered via gavage measured upto 24 hrs by LC-MS/MS; format: ADME, organism-based; conditions: in vivo; procedure, shortened: as §2
[10] = Volume of distribution at steady state in Balb/c mouse at 5 mg/kg, iv or 10 mg/kg, po administered via gavage measured upto 24 hrs by LC-MS/MS; format: ADME, organism-based; conditions: in vivo, read-out: Vdss; procedure, shortened: as §2
[11] = Clearance in Balb/c mouse at 5 mg/kg, iv or 10 mg/kg, po administered via gavage measured upto 24 hrs by LC-MS/MS; format: ADME, organism-based; conditions: in vivo; procedure, shortened: as §2
[12] = Half life in Balb/c mouse at 5 mg/kg, iv or 10 mg/kg, po administered via gavage measured upto 24 hrs by LC-MS/MS; format: ADME, organism-based; conditions: in vivo; procedure, shortened: as §2
[13] = Oral bioavailability in Balb/c mouse at 10 mg/kg measured upto 24 hrs by LC-MS/MS; format: ADME, organism-based; conditions: in vivo; procedure, shortened: as §2
[14] = Volume of distribution at steady state in cynomolgus monkey at 1 mg/kg, iv or 5 mg/kg, po administered via gavage measured upto 24 hrs by LC-MS/MS; format: ADME, organism-based, Macaca fascicularis; conditions: in vivo, read-out: Vdss; procedure, shortened: as §2
[15] = Clearance in cynomolgus monkey at 1 mg/kg, iv or 5 mg/kg, po administered via gavage measured upto 24 hrs by LC-MS/MS; format: ADME, organism-based, Macaca fascicularis; conditions: in vivo; procedure, shortened: as §2
[16] = Half life in cynomolgus monkey at 1 mg/kg, iv or 5 mg/kg, po administered via gavage measured upto 24 hrs by LC-MS/MS; format: ADME, organism-based, Macaca fascicularis; conditions: in vivo; procedure, shortened: as §2
[17] = Oral bioavailability in cynomolgus monkey at 5 mg/kg administered via gavage measured upto 24 hrs by LC-MS/MS; format: ADME, organism-based, Macaca fascicularis; conditions: in vivo; procedure, shortened: as §2
Mus musculus = assay: In vivo inhibition of CETP in hCETP/apoB-100 dual transgenic mouse assessed as reduction in [3H]-CE transfer at 0.5 mg/kg, po administered via gavage measured after 2 to 8 hrs by radioactivity based assay; format: functional, organism-based
Hamster = assay: In vivo inhibition of CETP in hamster assessed as increase in HDL cholesterol at 10 mg/kg, po qd administered for 7 days measured 6 hrs post-dose on every other day by FPLC analysis relative to control; format: functional; conditions: Cricetinae
Procedure, shortened: (§3)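 Hamsters received 10 mg/kg. Plasma cholesterol profiles were resolved by FPLC to give HDL cholesterol change, and plasma exposure was measured.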

CYP11B1 = assay: Effect on CYP11B1 gene expression in human NCI-H295R cells at 10 uM measured after 24 hrs relative to control; format: ADME, cell-based; conditions: read-out: FC
Procedure, shortened: (§4)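 H295R cells were incubated for 24 h with test agent at 10 μM or angiotensin-II at 0.1 μM. CYP11B1 and CYP11B2 mRNA levels were measured and expressed as fold of control.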

CYP11B2 = assay: Effect on CYP11B2 gene expression in human NCI-H295R cells at 10 uM measured after 24 hrs relative to control; format: ADME, cell-based; conditions: read-out: FC; procedure, shortened: as §4
[18] = Cardiac toxicity in telemetered rat assessed as change in systolic blood pressure at 2.5 mg/kg administered as iv infusion for 5 mins followed by 7.5 mg/kg, iv infusion for 55 mins; format: organism-based; conditions: in vivo
Procedure, shortened: (§5)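 Rats were telemetered and given a total of 10 mg/kg IV: 2.5 mg/kg infused over 5 min, then 7.5 mg/kg infused over 55 min (n = 7). Mean, systolic and diastolic BP, heart rate and locomotor activity were monitored, and the observed Cmax was recorded.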

[19] = Cardiac toxicity in telemetered rat assessed as change in diastolic blood pressure at 2.5 mg/kg administered as iv infusion for 5 mins followed by 7.5 mg/kg, iv infusion for 55 mins; format: organism-based; conditions: in vivo; procedure, shortened: as §5
[20] = Cardiac toxicity in telemetered rat assessed as change in heart rate at 2.5 mg/kg administered as iv infusion for 5 mins followed by 7.5 mg/kg, iv infusion for 55 mins; format: organism-based; conditions: in vivo; procedure, shortened: as §5
[21] = Toxicity in telemetered rat assessed as effect on locomotor activity at 2.5 mg/kg administered as iv infusion for 5 mins followed by 7.5 mg/kg, iv infusion for 55 mins; format: organism-based; conditions: in vivo; procedure, shortened: as §5
[22] = Cmax in telemetered rat at 2.5 mg/kg administered as iv infusion for 5 mins followed by 7.5 mg/kg, iv infusion for 55 mins; format: ADME, organism-based; parameters: dose 2.5 mg/kg, route intravenous; conditions: in vivo; procedure, shortened: as §5
[23] = Plasma concentration in hamster at 10 mg/kg, po qd administered for 7 days; format: ADME, organism-based; conditions: cricetinae; procedure, shortened: as §3
[24] = molecular target: Voltage-gated inwardly rectifying potassium channel KCNH2 (Homo sapiens, UniProt Q12809); assay: Inhibition of human ERG expressed in HEK293 cells by flux assay
Voltage-gated inwardly rectifying potassium channel KCNH2, sequence (Q12809 whole entry): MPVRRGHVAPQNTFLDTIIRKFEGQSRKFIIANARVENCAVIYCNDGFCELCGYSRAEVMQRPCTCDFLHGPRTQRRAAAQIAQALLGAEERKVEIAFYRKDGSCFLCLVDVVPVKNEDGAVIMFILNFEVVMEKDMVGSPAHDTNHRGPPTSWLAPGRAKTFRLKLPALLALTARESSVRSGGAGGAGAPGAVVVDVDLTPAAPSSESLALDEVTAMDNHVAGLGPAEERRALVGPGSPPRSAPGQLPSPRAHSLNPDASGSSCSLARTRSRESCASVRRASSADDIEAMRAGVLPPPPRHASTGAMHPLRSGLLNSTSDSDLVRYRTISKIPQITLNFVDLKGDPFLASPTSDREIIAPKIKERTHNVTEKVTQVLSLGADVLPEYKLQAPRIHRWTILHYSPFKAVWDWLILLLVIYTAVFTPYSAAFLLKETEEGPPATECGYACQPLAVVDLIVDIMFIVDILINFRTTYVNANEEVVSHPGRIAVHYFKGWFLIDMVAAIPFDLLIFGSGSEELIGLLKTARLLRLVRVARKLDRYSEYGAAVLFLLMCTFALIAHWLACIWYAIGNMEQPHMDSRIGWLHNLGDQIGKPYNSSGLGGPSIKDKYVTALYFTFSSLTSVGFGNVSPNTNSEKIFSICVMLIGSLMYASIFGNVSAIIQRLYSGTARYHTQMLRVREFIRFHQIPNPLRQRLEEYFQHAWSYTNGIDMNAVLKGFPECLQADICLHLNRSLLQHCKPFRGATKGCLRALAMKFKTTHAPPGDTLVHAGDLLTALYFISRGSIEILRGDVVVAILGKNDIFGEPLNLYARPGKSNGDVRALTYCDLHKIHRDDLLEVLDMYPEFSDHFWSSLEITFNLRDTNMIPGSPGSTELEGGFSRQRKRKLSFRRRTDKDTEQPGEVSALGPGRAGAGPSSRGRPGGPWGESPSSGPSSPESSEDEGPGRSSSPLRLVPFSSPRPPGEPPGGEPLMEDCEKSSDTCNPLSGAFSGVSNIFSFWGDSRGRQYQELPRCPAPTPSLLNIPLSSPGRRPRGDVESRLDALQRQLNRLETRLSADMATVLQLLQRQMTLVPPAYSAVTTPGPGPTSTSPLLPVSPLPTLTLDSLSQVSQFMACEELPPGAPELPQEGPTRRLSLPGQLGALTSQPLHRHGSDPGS

SMILES: NC(C(=O)N[C@@](Cc1ccccc1)(c1cc(F)cc(OC(F)(F)C(F)F)c1)c1ccc(F)c(OC2CC2)c1)C(O)(C(F)(F)F)C(F)(F)F (stereo partly drawn)
- IC50 [1]: 2 nM
- IC50 [2]: 62 nM
- remaining at 10 min, 50 µM [3]: 100%
- remaining at 10 min, 50 µM [4]: 100%
- Ratio IC50 [5]: 2
- Vd [6]: 1.5 L/kg
- clearance [7]: 2.9 mL/min/kg
- half-life [8]: 1500 min
- bioavailability [9]: 39%
- Vd [10]: 0.4 L/kg
- clearance [11]: 1.9 mL/min/kg
- half-life [12]: 300 min
- bioavailability [13]: 18%
- Vd [14]: 3.7 L/kg
- clearance [15]: 0.7 mL/min/kg
- half-life [16]: 2.88 days
- bioavailability [17]: 27%
- inhibition (Mus musculus): Active
- inhibition in vivo at 10 mg/kg (Hamster): 32%
- fold induction at 24 h, 10 µM (CYP11B1): 1.3
- fold induction at 24 h, 10 µM (CYP11B2): 0.9 to 2.1
- Activity [18]: Non-Toxic
- Activity [19]: Non-Toxic
- Activity [20]: Non-Toxic
- Activity [21]: Non-Toxic
- Cmax [22]: 23.5 µM
- concentration at 168 h [23]: 900 nM
- IC50 [24]: > 80 µM
